# Measurements of several laboratories.
# Compare with care: the assays were run in different laboratories.
# CDK3 with cyclin E1: Cyclin-dependent kinase 3, with cyclin E1 (CDK3, Homo sapiens, UniProt Q00526)
# CDK3 with cyclin E: Cyclin-dependent kinase 3, with cyclin E (CDK3, Homo sapiens, UniProt Q00526)
# CDK3: Cyclin-dependent kinase 3 (CDK3, Homo sapiens, UniProt Q00526)
Structure (SMILES),target,effect on,action,technique,tested at,quantity,value
CC(C)(C)c1nc(-c2cccc(NS(=O)(=O)c3c(F)cccc3F)c2F)c(-c2ccnc(N)n2)s1,CDK3 with cyclin E1,enzyme activity,inhibitor,radiometric,1 µM,remaining activity,103%
O=C(CSc1nc2nccnc2c(=O)n1CCc1ccccc1)Nc1nccs1,CDK3 with cyclin E1,enzyme activity,inhibitor,,10 µM,inhibition,-19%
Cc1ccc(NC(=O)c2ccc(C)c(C(F)(F)F)c2)cc1C#Cc1nn(C2CCC(O)CC2)c2ncnc(N)c12 (centres unmarked),CDK3 with cyclin E,cell-free assay,,,10 µM,remaining signal,93%
CN(C)CC#Cc1ccc(OCCCc2sc(N3CCc4cccc(C(=O)Nc5nc6ccccc6s5)c4C3)nc2C(=O)O)c(F)c1,CDK3,cell-free assay,,competition with immobilised ligand,1 µM,remaining binding,68%
Nc1ncnc2occ(-c3ccc(NC(=O)Nc4cc(C(F)(F)F)ccc4F)cc3)c12,CDK3,cell-free assay,inhibitor,,20 µM,remaining signal,0.05%
Cc1ccc(-n2nc(C(C)(C)C)cc2NC(=O)Nc2ccc(OCCN3CCOCC3)c3ccccc23)cc1,CDK3 with cyclin E,enzyme activity,inhibitor,,10 µM,inhibition,-10%
Oc1cccc(-c2nc(N3CCOCC3)c3oc4ncccc4c3n2)c1,CDK3 with cyclin E,cell-free assay,,,0.5 µM,remaining signal,93.9%
Cc1sc(C(=O)NC2COC2)cc1-n1cc(NC(=O)Nc2c(F)cccc2Cl)cn1,"Cyclin-dependent kinase 3, with cyclin E2 (CDK3, Homo sapiens, UniProt Q00526)",enzyme activity,inhibitor,,10 µM,remaining activity,103%
O=C(NCc1ncc(C(F)(F)F)cc1Cl)c1ccc2c(c1)C1(CCS(=O)(=O)CC1)[C@@H](C1CC1)N2S(=O)(=O)c1ccc(F)cc1,CDK3,cell-free assay,,competition with immobilised ligand,1 µM,remaining binding,41%
Cc1ccc(Nc2nccc(N(C)c3ccc4c(C)n(C)nc4c3)n2)cc1S(N)(=O)=O,CDK3 with cyclin E,enzyme activity,inhibitor,,0.3 µM,inhibition,-4%
O=C1Nc2ccc(Cl)cc2C1=Cc1cc(Cl)c(O)c(Cl)c1,CDK3 with cyclin E,cell-free assay,,,0.5 µM,remaining signal,85.4%
CC(C)(O)[C@H]1CC[C@H](Nc2ccc3ncc(-c4cccc(C(F)(F)F)c4)n3n2)CC1,CDK3 with cyclin E,enzyme activity,inhibitor,,1 µM,remaining activity,105%
O=C(Nc1cnn(-c2csc(C(=O)NC3COC3)c2)c1)Nc1ccccc1Cl,CDK3 with cyclin E,enzyme activity,inhibitor,,5 µM,remaining activity,107%
Cc1nccc(COC(=O)N2C[C@@H]3[C@@H](CNC(=O)c4ccc5[nH]nnc5c4)[C@@H]3C2)n1,CDK3,cell-free assay,,competition with immobilised ligand,1 µM,remaining binding,97%
CNC(=O)c1cc(Oc2ccc(NC(=O)Nc3ccc(Cl)c(C(F)(F)F)c3)cc2)ccn1,CDK3 with cyclin E,enzyme activity,inhibitor,,0.3 µM,inhibition,-6%
CCCCN(CCCC)C(=O)CN1C[C@H](c2cc(OC)c3c(c2)OCO3)[C@@H](C(=O)O)[C@@H]1CC(C)(C)CCC,CDK3,cell-free assay,,competition with immobilised ligand,1 µM,remaining binding,100%
CC(C)(C)c1nc2c(s1)c1nc(N)ncc1c1ccc(NS(=O)(=O)c3c(F)cccc3F)c(F)c12,CDK3 with cyclin E1,enzyme activity,inhibitor,radiometric,1 µM,remaining activity,98%
CO[C@@H](C)c1c(Nc2ccc([C@@H](N(C)C(=O)C3CCS(=O)(=O)CC3)C(F)(F)F)cc2)cnc2cc(Cl)nn12,CDK3,cell-free assay,,competition with immobilised ligand,1 µM,remaining binding,88%
Cc1cnc(NC2CCOCC2)nc1-n1cnc(C(=O)NC(CN)c2cc(F)cc(Cl)c2)c1 (centres unmarked),CDK3 with cyclin E,enzyme activity,inhibitor,radiometric,1 µM,remaining activity,5%
Cc1nc(C2CCN(C(=O)c3ccc(OC(F)(F)F)cc3N)CC2)c2ncc(N3CCN(C)CC3)cc2n1,CDK3,cell-free assay,,competition with immobilised ligand,1 µM,remaining binding,100%
CCN(CC)CCNC(=O)c1c(C)[nH]c(/C=C2\C(=O)Nc3ccc(F)cc32)c1C,CDK3 with cyclin E,enzyme activity,inhibitor,,10 µM,inhibition,41%
CS(=O)(=O)NCC[C@H](NC(=O)c1cncc2c1cnn2-c1ccc(F)cc1)c1ccnc(S(C)(=O)=O)c1,CDK3,cell-free assay,,competition with immobilised ligand,1 µM,remaining binding,100%
O=C(Nc1cnn(-c2csc(C(=O)NC3COC3)c2)c1)Nc1c(F)cccc1Cl,CDK3 with cyclin E,enzyme activity,inhibitor,,5 µM,remaining activity,92.2%
